As usually defined, the inhibition is the share of the control response that was lost under treatment. A high value points to strong suppression. As usually defined, the half-life is the time in which the quantity being followed falls by half. The term inhibition in vivo denotes the share of the control response that was lost under treatment.

Structures are written as SMILES.

One data set has as its target CYP3A4 (Homo sapiens, UniProt P08684). The data set is described as follows: Inhibition of CYP3A4 (unknown origin) at 1 uM relative to control. It counts as ADME.
Data set [1] can be described thus: Half life in mouse at 10 mg/kg, po. The note with it: in vivo. It counts as ADME, organism-based. The procedure, abridged: (§1)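 Mice dosed orally at 10, 30 or 100 mg/kg as a suspension in 1% methylcellulose 400cp + 0.1% Poloxamer (188). Tmax, Cmax, AUClast and oral t1/2 were taken from plasma concentration–time profiles. Ratios are the value at each dose over the value at 10 mg/kg.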

In data set [2] the test system is Mus musculus. The data set is described as follows: In vivo inverse agonist activity at RORgamma in po dosed MOG(35-55) peptide/PTX-induced mechanistic C57BL/6 mouse model assessed as anti-CD3 induced IL-22 level in serum dosed for 5 days during MOG/PTX priming and followed by 45 mins prior to anti-CD3 challenge and measured after 2 hrs relative to control. The class given is functional, organism-based. The settings on record: dose mg/kg 10-100, time 5.0 day. The procedure, abridged: (§2)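 Mice immunized with mouse MOG35-55 peptide plus pertussis toxin. After 5 days, compound given orally as a suspension in methylcellulose 400cp + 1% poloxamer, 45 min before an anti-CD3 challenge. Circulating cytokines measured 2 h later. Comparison vs vehicle by Dunnett post test.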

Data set [3] in a line: In vivo inverse agonist activity at RORgamma in MOG(35-55) peptide/PTX-induced mechanistic C57BL/6 mouse model assessed as anti-CD3 induced IL-10 level in serum at 10 mg/kg, po dosed for 5 days during MOG/PTX priming and followed by 45 mins prior to anti-CD3 challenge and measured after 2 hrs (reference value: -11%). The class given is functional. The settings on record: time 5 day. The procedure, abridged:
as §2

Data set [4] is described as follows: In vivo inverse agonist activity at RORgamma in MOG(35-55) peptide/PTX-induced mechanistic C57BL/6 mouse model assessed as anti-CD3 induced IL-17A level in serum at 10 mg/kg, po dosed for 5 days during MOG/PTX priming and followed by 45 mins prior to anti-CD3 challenge and measured after 2 hrs relative to control. The settings on record: time 5 day. It counts as functional. The method in brief:
as §2

For data set [5], the system named is Mus musculus. Put plainly: Immunosuppressive activity in PLP (139 to 151 residues)-induced experimental autoimmune encephalomyelitis mouse model assessed as reduction in disease onset at 60 mg/kg, po administered bid starting from immunization relative to control. It counts as functional. The method in brief: (§3)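 EAE induced in mice by immunization with proteolipid protein peptide PLP139-151; ascending paralysis develops 10–12 days post-immunization. Compound dosed orally b.i.d. starting from immunization. Disease onset/incidence scored relative to control.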

Data set [6] in a line: Ratio of AUClast in mouse at 30 mg/kg, po to AUClast in mouse at 10 mg/kg, po. It counts as ADME, organism-based. The settings on record: in vivo. The procedure, abridged:
as §1

Data set [7] is described as follows: In vivo inverse agonist activity at RORgamma in MOG(35-55) peptide/PTX-induced mechanistic C57BL/6 mouse model assessed as anti-CD3 induced IL-6 level in serum at 100 mg/kg, po dosed for 5 days during MOG/PTX priming and followed by 45 mins prior to anti-CD3 challenge and measured after 2 hrs relative to control. The class given is functional. The settings on record: time 5 day. The method in brief:
as §2

Data set [8] can be described thus: In vivo inverse agonist activity at RORgamma in MOG(35-55) peptide/PTX-induced mechanistic C57BL/6 mouse model assessed as anti-CD3 induced IFNgamma level in serum at 30 mg/kg, po dosed for 5 days during MOG/PTX priming and followed by 45 mins prior to anti-CD3 challenge and measured after 2 hrs relative to control. It counts as functional. The settings on record: time 5 day. The procedure, abridged:
as §2

Data set [9] is described as follows: Half life in mouse at 100 mg/kg, po. The settings on record: in vivo. The class given is ADME, organism-based. The method in brief:
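Oral ascending-dose PK in mice at 100 mg/kg (ratios against 10 mg/kg), given as a suspension in 1% methylcellulose 400cp + 0.1% Poloxamer. Cmax, AUClast and t1/2 come from plasma profiles.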

The nature of data set [10]: Stability in mouse microsomes assessed as unbound intrinsic clearance. The class given is ADME, Microsome. The procedure, abridged: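 Unbound intrinsic clearance measured in human and mouse liver microsomes, expressed in L/h/kg. Values are geometric means of at least two separate runs.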
In data set [11] the test system is Mus musculus. Put plainly: Immunosuppressive activity in PLP (139 to 151 residues)-induced experimental autoimmune encephalomyelitis mouse model assessed as incidence of disease at 30 mg/kg, po administered bid starting from immunization relative to control. The class given is functional. The method in brief:
as §3

Data set [12] relates to Mus musculus. The data set is described as follows: Immunosuppressive activity in PLP (139 to 151 residues)-induced experimental autoimmune encephalomyelitis mouse model assessed as reduction in disease onset at 100 mg/kg, po administered bid starting from immunization relative to control. It counts as functional. The procedure, abridged: as §3
The nature of data set [13]: Ratio of AUClast in mouse at 100 mg/kg, po to AUClast in mouse at 10 mg/kg, po. The settings on record: in vivo. The class given is ADME, organism-based. The method in brief:
as §1

The next data set concerns the target Cytochrome P450 3A4 (Homo sapiens, UniProt P08684). Put plainly: Drug metabolism assessed as CYP3A4 (unknown origin) mediated metabolite formation. The class given is ADME.
Data set [14] is described as follows: Ratio of Cmax in mouse at 30 mg/kg, po to Cmax in mouse at 10 mg/kg, po. The class given is ADME, organism-based. The note with it: in vivo. The procedure, abridged: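 Mice dosed orally with an ascending-dose series at 10, 30 and 100 mg/kg. Compound given as a suspension in 1% methylcellulose 400cp + 0.1% poloxamer. Plasma Tmax taken from the concentration profiles. The Cmax ratio is expressed relative to the 10 mg/kg dose.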

The nature of data set [15]: In vivo inverse agonist activity at RORgamma in MOG(35-55) peptide/PTX-induced mechanistic C57BL/6 mouse model assessed as anti-CD3 induced IL-17F level in serum at 10 mg/kg, po dosed for 5 days during MOG/PTX priming and followed by 45 mins prior to anti-CD3 challenge and measured after 2 hrs relative to control. The class given is functional. The settings on record: time 5 day. The method in brief: as §2

Data set [16] is described as follows: In vivo inverse agonist activity at RORgamma in MOG(35-55) peptide/PTX-induced mechanistic C57BL/6 mouse model assessed as anti-CD3 induced IL-17A level in serum at 30 mg/kg, po dosed for 5 days during MOG/PTX priming and followed by 45 mins prior to anti-CD3 challenge and measured after 2 hrs relative to control. The settings on record: time 5 day. The class given is functional. The procedure, abridged:
as §2

Data set [17] is described as follows: In vivo inverse agonist activity at RORgamma in MOG(35-55) peptide/PTX-induced mechanistic C57BL/6 mouse model assessed as anti-CD3 induced IFNgamma level in serum at 10 mg/kg, po dosed for 5 days during MOG/PTX priming and followed by 45 mins prior to anti-CD3 challenge and measured after 2 hrs relative to control. The class given is functional. The note with it: time 5 day. The method in brief:
as §2

Chain of CYP3A4 (P08684 whole entry): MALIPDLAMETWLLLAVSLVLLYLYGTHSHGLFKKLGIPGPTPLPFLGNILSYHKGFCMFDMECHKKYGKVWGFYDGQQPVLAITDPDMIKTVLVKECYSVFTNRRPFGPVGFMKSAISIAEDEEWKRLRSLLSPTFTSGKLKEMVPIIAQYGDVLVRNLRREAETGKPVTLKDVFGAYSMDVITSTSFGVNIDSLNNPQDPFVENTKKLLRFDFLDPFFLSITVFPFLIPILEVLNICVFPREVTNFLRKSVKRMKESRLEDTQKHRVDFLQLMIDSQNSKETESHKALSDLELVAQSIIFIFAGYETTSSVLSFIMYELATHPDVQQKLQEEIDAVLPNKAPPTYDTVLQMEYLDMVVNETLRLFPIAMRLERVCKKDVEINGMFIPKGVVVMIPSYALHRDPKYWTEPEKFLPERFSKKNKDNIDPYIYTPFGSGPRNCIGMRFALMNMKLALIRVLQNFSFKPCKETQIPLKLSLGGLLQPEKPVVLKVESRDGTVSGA
Chain of Cytochrome P450 3A4 (P08684 whole entry): as above

The molecule `CNC(=O)[C@@H]1CCCN1S(=O)(=O)c1ccc(Cl)c(COc2cccc3c(-c4cncn4C)cc(C(C)C)nc23)c1Cl` displayed an inhibition at 1 µM against CYP3A4 of 99%. Also, the half-life is under 1 h in data set [1] and 2.2 h in data set [9]. In addition, the Activity entry in the data set with Mus musculus [2] is “Dose-dependent effect”; in data set [3] it was -3%; in data set [4] it was -23%; in [7] it was -21%; in [8] it was -45%; in the data set on Mus musculus [11], 100%. The Activity in data set [15] is reported as -20%; in data set [16], -52%; in [17], -39%. In the data set on Mus musculus [5], the inhibition in vivo at 60 mg/kg was determined as 81%. For the same molecule, the Ratio in data set [6] is 8.8; in data set [13], 58; in data set [14], 3.5. Besides, the CL free in data set [10] was 100 mL/min/kg. Moreover, the inhibition in vivo at 100 mg/kg with Mus musculus [12] was 76%. In addition, at Cytochrome P450 3A4, the Fm amounted to 87%.

Values taken from ChEMBL document CHEMBL4665652, “Discovery of novel quinoline sulphonamide derivatives as potent, selective and orally active RORγ inverse agonists” (Bioorg Med Chem Lett, 2019).
